Assays:
[1] = target: T1, Disintegrin and metalloproteinase domain-containing protein 9 (Homo sapiens, UniProt Q13443); assay: Inhibition of the heparin binding epidermal growth factor (HB-EGF) release from fibrosarcoma HT1080 transfectants expressing […] (AP) tagged HB-EGF stimulated by 12-O-tetradecanoylphorbol 13-acetate(TPA).
T1 sequence (Q13443 whole entry): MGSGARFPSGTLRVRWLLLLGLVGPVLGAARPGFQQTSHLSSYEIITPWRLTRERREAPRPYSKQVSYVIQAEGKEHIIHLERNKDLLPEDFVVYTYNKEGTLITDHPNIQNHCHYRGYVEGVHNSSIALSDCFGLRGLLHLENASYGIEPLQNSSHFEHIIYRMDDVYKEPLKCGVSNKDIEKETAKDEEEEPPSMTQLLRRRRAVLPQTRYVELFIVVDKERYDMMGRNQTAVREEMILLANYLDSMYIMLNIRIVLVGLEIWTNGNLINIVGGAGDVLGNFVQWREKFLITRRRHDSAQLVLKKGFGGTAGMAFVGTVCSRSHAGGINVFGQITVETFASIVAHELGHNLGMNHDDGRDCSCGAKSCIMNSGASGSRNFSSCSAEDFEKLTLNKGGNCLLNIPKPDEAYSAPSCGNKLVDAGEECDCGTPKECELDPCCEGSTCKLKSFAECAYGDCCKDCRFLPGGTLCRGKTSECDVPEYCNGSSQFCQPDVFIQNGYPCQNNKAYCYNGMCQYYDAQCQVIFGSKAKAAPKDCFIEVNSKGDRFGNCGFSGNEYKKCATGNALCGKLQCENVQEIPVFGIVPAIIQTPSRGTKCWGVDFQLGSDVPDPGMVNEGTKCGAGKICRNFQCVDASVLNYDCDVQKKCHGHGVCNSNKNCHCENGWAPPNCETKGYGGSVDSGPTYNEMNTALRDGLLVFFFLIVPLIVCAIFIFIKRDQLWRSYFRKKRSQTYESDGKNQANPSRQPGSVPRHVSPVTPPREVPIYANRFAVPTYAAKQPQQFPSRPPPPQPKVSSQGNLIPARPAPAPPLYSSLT
Summary of the method: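 HT-1080 transfectants in MEM/10% FCS seeded at 2 × 10⁵ cells/well, grown 24 h, PBS-washed, preincubated 30 min with compound in MEM containing 1% DMSO. Stimulated with TPA (60 nM) for 60 min. Supernatant heated 10 min at 65 °C to kill endogenous phosphatases, then incubated 2 h with p-nitrophenyl phosphate (1 mg/mL) in 1 M diethanolamine, pH 9.8; A405. IC50 from a concentration series.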

[2] = target: Matrix metalloproteinase-9 (Homo sapiens, UniProt P14780); assay: Inhibitory activity against matrix metalloprotease-9 (MMP-9)(gelatinase-B).
Sequence of Matrix metalloproteinase-9 (P14780 whole entry): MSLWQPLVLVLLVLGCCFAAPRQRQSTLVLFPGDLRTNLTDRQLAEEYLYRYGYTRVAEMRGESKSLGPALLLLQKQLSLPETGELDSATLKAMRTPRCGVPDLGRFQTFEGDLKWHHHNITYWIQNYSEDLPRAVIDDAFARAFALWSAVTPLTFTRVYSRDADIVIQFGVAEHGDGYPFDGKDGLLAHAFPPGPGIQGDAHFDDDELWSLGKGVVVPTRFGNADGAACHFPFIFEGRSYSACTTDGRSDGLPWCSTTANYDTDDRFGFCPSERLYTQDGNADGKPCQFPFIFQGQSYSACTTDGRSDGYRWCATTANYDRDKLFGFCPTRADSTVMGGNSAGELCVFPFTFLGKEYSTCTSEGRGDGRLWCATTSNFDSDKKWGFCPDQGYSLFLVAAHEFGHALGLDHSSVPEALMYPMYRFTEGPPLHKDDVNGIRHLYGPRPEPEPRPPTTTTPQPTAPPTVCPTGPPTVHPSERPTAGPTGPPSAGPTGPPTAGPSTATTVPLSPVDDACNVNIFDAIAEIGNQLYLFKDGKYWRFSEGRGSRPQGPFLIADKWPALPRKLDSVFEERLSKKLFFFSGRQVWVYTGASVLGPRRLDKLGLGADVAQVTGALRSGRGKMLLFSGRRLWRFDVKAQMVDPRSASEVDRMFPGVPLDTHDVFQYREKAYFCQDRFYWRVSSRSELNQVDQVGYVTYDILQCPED

[3] = target: Stromelysin-1 (Homo sapiens, UniProt P08254); assay: Inhibitory activity against matrix metalloprotease-3 (MMP-3)(stromelysin-1).
Sequence of Stromelysin-1 (P08254 whole entry): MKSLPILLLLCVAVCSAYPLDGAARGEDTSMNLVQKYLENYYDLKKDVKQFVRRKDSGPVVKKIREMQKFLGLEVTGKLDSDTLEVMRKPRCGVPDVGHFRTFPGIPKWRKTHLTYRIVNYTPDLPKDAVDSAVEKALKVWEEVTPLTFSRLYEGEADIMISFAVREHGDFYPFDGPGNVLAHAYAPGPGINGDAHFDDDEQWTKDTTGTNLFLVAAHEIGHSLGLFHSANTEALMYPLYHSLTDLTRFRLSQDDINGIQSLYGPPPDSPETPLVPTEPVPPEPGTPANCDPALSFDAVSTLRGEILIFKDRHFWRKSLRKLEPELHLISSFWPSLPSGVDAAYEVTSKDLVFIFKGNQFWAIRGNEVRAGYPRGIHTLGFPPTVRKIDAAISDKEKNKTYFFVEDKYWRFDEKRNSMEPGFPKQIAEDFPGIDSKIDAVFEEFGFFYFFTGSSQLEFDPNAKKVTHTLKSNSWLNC
Summary of the method: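 Recombinant human MMP-3 activated with 1 mM p-aminophenylmercuric acetate, 1 h, 37 °C. Compound in 50 mM Tris, 150 mM NaCl, 10 mM CaCl2, 0.05% Brij-35, pH 7.5, preincubated with enzyme 10 min at 37 °C. Fluorescence-quenched peptide substrate added, 2 h at 37 °C; Ex/Em 320/405 nm. Ki from percent inhibition and substrate Km.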

[4] = target: T2, Interstitial collagenase (Homo sapiens, UniProt P03956); assay: Inhibitory activity against matrix metalloprotease-1 (MMP-1)(recombinant human collagenase-1).
T2 sequence (P03956 whole entry): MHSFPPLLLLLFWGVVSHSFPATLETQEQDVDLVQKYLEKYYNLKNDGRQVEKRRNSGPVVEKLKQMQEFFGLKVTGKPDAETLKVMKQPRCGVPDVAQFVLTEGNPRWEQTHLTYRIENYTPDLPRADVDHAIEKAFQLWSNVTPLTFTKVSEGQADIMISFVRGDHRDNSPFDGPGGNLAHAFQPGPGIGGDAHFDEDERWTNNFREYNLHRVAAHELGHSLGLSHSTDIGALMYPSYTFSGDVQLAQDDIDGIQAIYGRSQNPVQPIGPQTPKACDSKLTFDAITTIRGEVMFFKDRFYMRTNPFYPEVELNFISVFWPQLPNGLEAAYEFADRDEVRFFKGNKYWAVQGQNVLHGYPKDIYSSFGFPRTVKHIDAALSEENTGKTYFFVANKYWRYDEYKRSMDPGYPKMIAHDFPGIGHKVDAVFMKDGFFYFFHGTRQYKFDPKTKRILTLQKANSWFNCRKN

[5] = target: Disintegrin and metalloproteinase domain-containing protein 17 (Homo sapiens, UniProt P78536); assay: Inhibitory activity against tumor necrosis factor alpha converting enzyme (TACE) from human acute monocytic leukemia cell line.
Sequence of Disintegrin and metalloproteinase domain-containing protein 17 (P78536 whole entry, the tested form may be a part): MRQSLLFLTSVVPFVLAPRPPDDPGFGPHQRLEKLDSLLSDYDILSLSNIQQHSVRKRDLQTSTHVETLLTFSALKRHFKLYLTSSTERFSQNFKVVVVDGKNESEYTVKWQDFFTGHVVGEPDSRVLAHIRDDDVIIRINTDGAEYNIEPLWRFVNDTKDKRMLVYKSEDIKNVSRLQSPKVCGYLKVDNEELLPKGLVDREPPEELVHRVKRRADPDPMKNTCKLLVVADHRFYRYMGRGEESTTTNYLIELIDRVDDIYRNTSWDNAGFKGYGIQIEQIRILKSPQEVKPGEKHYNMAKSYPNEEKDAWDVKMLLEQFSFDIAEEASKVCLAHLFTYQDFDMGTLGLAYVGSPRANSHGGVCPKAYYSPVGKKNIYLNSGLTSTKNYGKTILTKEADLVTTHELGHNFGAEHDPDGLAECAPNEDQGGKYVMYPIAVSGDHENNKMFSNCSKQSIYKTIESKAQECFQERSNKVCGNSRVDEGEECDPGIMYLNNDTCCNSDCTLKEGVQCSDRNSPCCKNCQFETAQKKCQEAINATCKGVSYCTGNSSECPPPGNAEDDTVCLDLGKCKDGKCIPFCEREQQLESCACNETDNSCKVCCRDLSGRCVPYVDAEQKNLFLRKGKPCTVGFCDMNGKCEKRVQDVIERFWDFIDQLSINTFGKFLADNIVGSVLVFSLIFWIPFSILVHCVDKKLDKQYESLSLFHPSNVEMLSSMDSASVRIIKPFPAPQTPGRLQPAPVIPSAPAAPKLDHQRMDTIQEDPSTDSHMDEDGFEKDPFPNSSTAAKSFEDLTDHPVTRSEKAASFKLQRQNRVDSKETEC

COc1ccc(P(=O)(OC)N2Cc3ccccc3CC2C(=O)NO)cc1 (configuration not stated)
IC50 [1]: 70 nM
Ki [2]: 2.03 nM
Ki [3]: 2.95 nM
Ki [4]: 3.64 nM
Ki [5]: 8.92 nM

CCCCCCOP(=O)(c1ccc(OC)cc1)N1Cc2ccccc2CC1C(=O)NO (configuration not stated)
IC50 [1]: 1600 nM
Ki [2]: 6.57 nM
Ki [3]: 5.19 nM
Ki [4]: 10.9 nM
Ki [5]: 32.7 nM

CCN(CC)CCOP(=O)(c1ccc(OC)cc1)N1Cc2ccccc2CC1C(=O)NO (configuration not stated)
IC50 [1]: 1140 nM
Ki [2]: 16.7 nM
Ki [3]: 82.4 nM
Ki [4]: 10.7 nM
Ki [5]: 33.2 nM

CCOP(=O)(c1ccc(OC)cc1)N1Cc2cc(N)ccc2CC1C(=O)NO (configuration not stated)
IC50 [1]: 190 nM
Ki [2]: 11 nM
Ki [3]: 12.3 nM
Ki [4]: 10.7 nM
Ki [5]: 37.4 nM

CCOP(=O)(c1ccncc1)N1Cc2ccccc2CC1C(=O)NO (configuration not stated)
IC50 [1]: 2600 nM
Ki [2]: 278 nM
Ki [3]: 190 nM
Ki [4]: 17.4 nM
Ki [5]: 777 nM

CCOP(=O)(c1ccc(OC)cc1)N1CCCC1C(=O)NO (configuration not stated)
IC50 [1]: > 10000 nM
Ki [2]: 316 nM
Ki [3]: 527 nM
Ki [4]: > 850 nM
Ki [5]: > 780 nM

CCOP(=O)(c1ccc(OC)cc1)N1Cc2[nH]c3ccccc3c2CC1C(=O)NO (configuration not stated)
IC50 [1]: 800 nM
Ki [2]: 1.13 nM
Ki [3]: 2.04 nM
Ki [4]: 2.02 nM
Ki [5]: 2.2 nM

CCOP(=O)(c1cccc(F)c1)N1Cc2ccccc2CC1C(=O)NO (configuration not stated)
IC50 [1]: 830 nM
Ki [2]: 80.1 nM
Ki [3]: 51.4 nM
Ki [4]: 27.1 nM
Ki [5]: 22.8 nM

CCOP(=O)(c1ccccc1)N1Cc2ccccc2CC1C(=O)NO (configuration not stated)
IC50 [1]: 370 nM
Ki [2]: 42.7 nM
Ki [3]: 34.9 nM
Ki [4]: 11.4 nM
Ki [5]: 11.2 nM

CCOP(=O)(/C=C/c1ccccc1)N1Cc2ccccc2CC1C(=O)NO (configuration not stated)
IC50 [1]: 910 nM
Ki [2]: 88.8 nM
Ki [3]: 29.7 nM
Ki [4]: 160 nM
Ki [5]: 37.4 nM

CCOP(=O)(c1ccc(F)cc1)N1Cc2ccccc2CC1C(=O)NO (configuration not stated)
IC50 [1]: 300 nM
Ki [2]: 51.9 nM
Ki [3]: 64.4 nM
Ki [4]: 0.97 nM

CCOP(=O)(c1ccc(C)cc1)N1Cc2ccccc2CC1C(=O)NO (configuration not stated)
IC50 [1]: 1890 nM
Ki [2]: 41.8 nM
Ki [3]: 72.9 nM
Ki [4]: 4.9 nM
Ki [5]: 500 nM

COc1ccc(P(=O)(OCCc2ccccn2)N2Cc3ccccc3CC2C(=O)NO)cc1 (configuration not stated)
IC50 [1]: 180 nM
Ki [2]: 3.42 nM
Ki [3]: 6.41 nM
Ki [4]: 3.14 nM
Ki [5]: 120 nM

CCOP(=O)(c1ccc(OC)cc1)N1CCN(C(=O)OCc2ccccc2)CC1C(=O)NO (configuration not stated)
IC50 [1]: 430 nM
Ki [2]: 5.2 nM
Ki [3]: 14.9 nM
Ki [4]: 20.1 nM
Ki [5]: 7.99 nM

CCOP(=O)(c1ccc(OC)cc1)N1Cc2ccsc2CC1C(=O)NO (configuration not stated)
IC50 [1]: 520 nM
Ki [2]: 3.8 nM
Ki [3]: 5.2 nM
Ki [4]: 4.1 nM
Ki [5]: 6.45 nM

CCOP(=O)(c1ccccc1F)N1Cc2ccccc2CC1C(=O)NO (configuration not stated)
IC50 [1]: 1060 nM
Ki [2]: 32.1 nM
Ki [3]: 47.8 nM
Ki [4]: 24 nM
Ki [5]: 73.6 nM

CCOP(=O)(c1ccc(Oc2ccncc2)cc1)N1Cc2ccccc2CC1C(=O)NO (configuration not stated)
IC50 [1]: 660 nM
Ki [2]: 0.6 nM
Ki [3]: 4.85 nM
Ki [4]: 39.8 nM
Ki [5]: 13.8 nM

COc1ccc(P(=O)(OC(C)C)N2Cc3ccccc3CC2C(=O)NO)cc1 (configuration not stated)
IC50 [1]: 2240 nM
Ki [2]: 23.2 nM
Ki [3]: 24.4 nM
Ki [4]: 17.8 nM

COc1ccc(P(=O)(OCCc2ccc(-c3ccccc3)cc2)N2Cc3ccccc3CC2C(=O)NO)cc1 (configuration not stated)
IC50 [1]: 3560 nM
Ki [2]: 6.47 nM
Ki [3]: 12.8 nM
Ki [4]: 7.33 nM
Ki [5]: 90.2 nM

COc1ccc(P(=O)(OCC2CCCCC2)N2Cc3ccccc3CC2C(=O)NO)cc1 (configuration not stated)
IC50 [1]: 1340 nM
Ki [2]: 4.56 nM
Ki [3]: 2.43 nM
Ki [4]: 6.67 nM
Ki [5]: 15.5 nM

CCO[P@](=O)(c1ccc(OC)cc1)N1Cc2ccccc2C[C@H]1C(=O)NO
IC50 [1]: > 10000 nM
Ki [2]: > 800 nM
Ki [3]: > 650 nM
Ki [4]: > 850 nM
Ki [5]: > 780 nM

COc1ccc(P(=O)(OCCc2ccccc2)N2Cc3ccccc3CC2C(=O)NO)cc1 (configuration not stated)
IC50 [1]: 3110 nM
Ki [2]: 5.22 nM
Ki [3]: 8.15 nM
Ki [4]: 4.43 nM
Ki [5]: 42.2 nM

CCOP(=O)(CCc1ccccc1)N1Cc2ccccc2CC1C(=O)NO (configuration not stated)
IC50 [1]: 700 nM
Ki [2]: 38.3 nM
Ki [3]: 11.6 nM
Ki [4]: 20.8 nM
Ki [5]: 14.2 nM

CCOP(=O)(c1ccc(OC)cc1)N1Cc2nccnc2CC1C(=O)NO (configuration not stated)
IC50 [1]: 560 nM
Ki [2]: 7 nM
Ki [3]: 10.7 nM
Ki [4]: 7.8 nM
Ki [5]: 13.7 nM

CCOCCOc1ccc(P(=O)(OCC)N2Cc3ccccc3CC2C(=O)NO)cc1 (configuration not stated)
IC50 [1]: 70 nM
Ki [2]: 14.2 nM
Ki [3]: 29.6 nM
Ki [4]: > 850 nM
Ki [5]: 2.98 nM

CCOP(=O)(c1ccc(Oc2ccccc2)cc1)N1Cc2ccccc2CC1C(=O)NO (configuration not stated)
IC50 [1]: 260 nM
Ki [2]: 0.08 nM
Ki [3]: 0.53 nM
Ki [4]: 1.81 nM
Ki [5]: 7.89 nM

CCO[P@@](=O)(c1ccc(OC)cc1)N1Cc2ccccc2CC1C(=O)NO (some centres not stated)
IC50 [1]: 230 nM
Ki [2]: 5.05 nM
Ki [3]: 5.2 nM
Ki [4]: 4.58 nM
Ki [5]: 7.15 nM

CCOP(=O)(c1cccs1)N1Cc2ccccc2CC1C(=O)NO (configuration not stated)
IC50 [1]: 890 nM
Ki [2]: 59.2 nM
Ki [3]: 67 nM
Ki [4]: 18.7 nM
Ki [5]: 59.6 nM

CCCCOP(=O)(c1ccc(OC)cc1)N1Cc2ccccc2CC1C(=O)NO (configuration not stated)
IC50 [1]: 810 nM
Ki [2]: 9.12 nM
Ki [3]: 24 nM
Ki [4]: 5.39 nM

CCOCCOP(=O)(c1ccc(OC)cc1)N1Cc2ccccc2CC1C(=O)NO (configuration not stated)
IC50 [1]: 510 nM
Ki [2]: 6.36 nM
Ki [3]: 5.43 nM
Ki [4]: 6.75 nM
Ki [5]: 18.9 nM

CCO[P@@](=O)(c1ccc(OC)cc1)N1Cc2ccccc2C[C@H]1C(=O)NO
IC50 [1]: > 10000 nM
Ki [2]: 349 nM
Ki [3]: > 650 nM
Ki [4]: 759 nM
Ki [5]: > 780 nM

CCOP(=O)(c1ccc(Oc2ccc(N)cc2)cc1)N1Cc2ccccc2CC1C(=O)NO (configuration not stated)
IC50 [1]: 1670 nM
Ki [2]: 0.1 nM
Ki [3]: 0.5 nM
Ki [4]: 6.5 nM
Ki [5]: 21.7 nM

CCO[P@](=O)(c1ccc(OC)cc1)N1Cc2ccccc2CC1C(=O)NO (some centres not stated)
IC50 [1]: > 10000 nM
Ki [2]: > 800 nM
Ki [3]: > 650 nM
Ki [4]: > 850 nM
Ki [5]: > 780 nM

CCOP(=O)(c1ccc(N)cc1)N1Cc2ccccc2CC1C(=O)NO (configuration not stated)
IC50 [1]: 660 nM
Ki [2]: 95.6 nM
Ki [3]: 162 nM
Ki [4]: 58.8 nM
Ki [5]: 75.8 nM

CCOP(=O)(c1ccc(-c2ccccc2)cc1)N1Cc2ccccc2CC1C(=O)NO (configuration not stated)
IC50 [1]: 1960 nM
Ki [2]: 0.31 nM
Ki [3]: 4.36 nM
Ki [4]: 9.65 nM
Ki [5]: 50 nM
